{"data": "Experimental data collected from several papers", "target": "Macrophage-stimulating protein receptor (MST1R, Homo sapiens, UniProt Q04912)", "note": "Compare with care: the assays were run in different laboratories."}
{"Compound": "N#CC1(c2ccccn2)CCN(Cc2cc(C(=O)O)c(=O)n3ccccc23)CC1", "assay": "cell-free assay, competition with immobilised ligand", "conditions": "1 µM", "measurement": "remaining binding", "value": "100%"}
{"Compound": "C#Cc1n[nH]c2c(-c3cn([C@@H](C)c4ccccn4)c(=O)[nH]c3=O)cc(F)cc12", "assay": "enzyme activity, inhibitor", "conditions": "0.1 µM", "measurement": "inhibition", "value": "47.6%"}
{"Compound": "Cn1cc(-c2cc(F)cc(N3CCn4c(cc5c4CCCC5)C3=O)c2CO)cc(Nc2ccc(N3CCN(C4COC4)CC3)cn2)c1=O", "assay": "enzyme activity, inhibitor", "conditions": "0.1 µM", "measurement": "inhibition", "value": "8%"}
{"Compound": "O=c1[nH]c2ccccc2n1C1CCN(Cc2ccc(-c3[nH]c4cc5ncnc5cc4nc3-c3ccccc3)cc2)CC1", "assay": "cell-free assay", "conditions": "0.5 µM", "measurement": "remaining signal", "value": "111%"}
{"Compound": "Cc1nn(C)cc1-c1nc2c(N3CCN(Cc4ccc(Cl)cc4)CC3)c(Cl)cnc2[nH]1", "assay": "binding, competition with immobilised ligand", "conditions": "1 µM", "measurement": "remaining binding", "value": "100%"}
{"Compound": "COc1ncccc1-c1cnn2ccc(N3CCN(C(=O)OC(C)C)CC3)nc12", "assay": "binding, competition with immobilised ligand", "conditions": "1 µM", "measurement": "remaining binding", "value": "100%"}
{"Compound": "C#Cc1n[nH]c2c(-c3cn([C@@H](C)c4ccccc4)c(=O)[nH]c3=O)cc(F)cc12", "assay": "enzyme activity, inhibitor", "conditions": "0.1 µM", "measurement": "inhibition", "value": "38.6%"}
{"Compound": "Cn1cncc1[C@@](O)(COc1ccc(C#N)cc1-c1ccc(OC(F)(F)F)cc1)c1ccc(C#N)cc1", "assay": "cell-free assay, competition with immobilised ligand", "conditions": "1 µM", "measurement": "remaining binding", "value": "100%"}
{"Compound": "COc1cc(Nc2ncc(F)c(Nc3ccc4c(n3)NC(=O)C(C)(C)O4)n2)cc(OC)c1OC", "assay": "binding, competition with immobilised ligand", "conditions": "10 µM", "measurement": "inhibition", "value": "100%"}
{"Compound": "CC(C)(C)c1cc(C=C(C#N)C#N)cc(Br)c1O", "assay": "enzyme activity, inhibitor", "conditions": "0.5 µM", "measurement": "remaining activity", "value": "105%"}
{"Compound": "Cn1cc(-c2cccc(N3CCc4c(sc5c4CC(C)(C)C5)C3=O)c2CO)cc(Nc2ccncn2)c1=O", "assay": "enzyme activity, inhibitor", "conditions": "1 µM", "measurement": "inhibition", "value": "11%"}
